Published values gathered from unrelated publications.
Compare with care: the assays were run in different laboratories.
Target: Interleukin-1 receptor-associated kinase 1 (IRAK1, Homo sapiens, UniProt P51617)

| SMILES | effect on | mode | technique | tested at | quantity | result |
| --- | --- | --- | --- | --- | --- | --- |
| C[C@H]1CC[C@H](n2c3cnccc3c3cnc(Nc4ccc5c(n4)CCN(C(=O)CO)C5)nc32)CC1 | cell-free assay | – | – | 1 µM | remaining signal | 23% |
| C=CC(=O)N1CCC([C@@H]2CCNc3c(C(N)=O)c(-c4ccc(Oc5ccccc5)cc4)nn32)CC1 | enzyme activity | inhibitor | – | 1 µM | inhibition | 0% |
| COc1ccc2oc(-c3ccc4nc(N)oc4c3)c/c(=N\c3ccccc3NC(=O)CCN)c2c1 | binding | – | – | 1 µM | remaining binding | 102% |
| Cc1ccc(NC(=O)c2ccnc(C(F)(F)F)c2)cc1-c1cc(OCCO)nc(N2CCOCC2)c1 | binding | – | – | 1 µM | remaining binding | 100% |
| C#Cc1cc(-c2cc(Nc3nc(N[C@@H](C)c4ccc(F)cn4)ncc3Cl)n[nH]2)ccc1C=O | enzyme activity | inhibitor | – | 0.2 µM | inhibition | 10.8% |
| C1=C/COCc2cc(ccc2OCCN2CCCC2)Nc2nccc(n2)-c2cccc(c2)COC/1 | binding | – | – | 0.1 µM | remaining binding | 0% |
| Cc1cc(O)c(-c2ccc([C@@H](C)CN(C)C)cc2)c2c1[nH]c(=O)c1sccc12 | enzyme activity | inhibitor | – | 0.1 µM | inhibition | -2.56% |
| CCCCC(=O)Nc1ccc(-c2ccc3ncn(CCC)c(=O)c3c2)cn1 | binding | – | competition with immobilised ligand | 0.5 µM | remaining binding | 75% |
| CO[C@@H]1[C@H](N(C)C(=O)c2ccccc2)C[C@H]2O[C@]1(C)n1c3ccccc3c3c4c(c5c6ccccc6n2c5c31)C(=O)NC4 | enzyme activity | inhibitor | – | 1 µM | inhibition | 19% |
